Data as given in ChEMBL document CHEMBL1268930, “Design, synthesis, and biological evaluation of dibromotyrosine analogues inspired by marine natural products as inhibitors of human prostate cancer proliferation, invasion, and migration” (Bioorg Med Chem, 2010).
Active and inactive are the calls of the source. No cut-off for these calls is given here.

How the values were obtained:
Gallus gallus [1] = organism: Gallus gallus; assay: Antiangiogenic activity in chicken embryo chorioallantoic membrane model at 1 to 50 ug/disc after 48 hrs; assay type: functional, tissue-based
In short: (§1)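 Fertilized hen eggs incubated at 37 °C, constant humidity; shell windowed and taped, eggs kept upright. Compounds in CH2Cl2 or MeOH loaded on 2-mm cellulose nitrate discs (1, 10, 50 µg/disc), placed on CAM on day five between large vessels. Imaged at 0 h and every 6 h to 48 h. Blood vessels counted per 8.0 × 6.0 mm area around the disc, plus vessel length change. Graded on a 0–3 scale.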

PC-3 [2] = assay: Antiproliferative activity against human PC3 cells after 72 hrs by MTT assay; assay type: functional, cell-based; details: PC-3, 72 h
In short: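 PC-3 cells seeded at 8×10^3/well and attached 24 h. Medium replaced with serum-free RPMI containing compound (10, 50, 100 µM; DMSO stock, 0.2% DMSO at 100 µM) for 72 h at 37 °C, 5% CO2. MTT added for 4 h, solubilized, absorbance at 570 nm. % survival relative to DMSO; IC50 by nonlinear regression of log concentration vs % survival; n = 3/dose.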

PC-3 [3] = assay: Antimigratory activity against human PC3 cells after 24 hrs under serum-free condition by wound-healing assay; assay type: functional, cell-based; details: PC-3, 24 h
In short: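 Confluent PC-3 monolayers (>95%) were scratched with a pipette tip and washed with PBS and serum-free medium. Compounds were added at 20, 50 and 100 µM in serum-free medium, with 0.2% DMSO vehicle, for 24 h. Cells were fixed and Diff-Quick stained. Cells migrating into the wound were counted in ≥3 random fields at 400×. IC50 for 50% inhibition of migration; n = 3/dose.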

Gallus gallus [4] = organism: Gallus gallus; assay: Antiangiogenic activity in chicken embryo chorioallantoic membrane model assessed as number of blood vessels per 48 mm2 area around the treatment disc >16. 3 at 1 to 50 ug/disc after 48 hrs; assay type: functional, tissue-based; in short: as §1
[5] = Cytotoxicity against rat bone marrow cells assessed as inhibition of colony formation at 100 uM by clonogenic assay; assay type: cell-based; details: bone marrow cell
In short: (§2)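 Rat femur bone marrow mononuclear cells isolated on a Histopaque-1077 gradient. 20,000 cells were plated in methylcellulose with FCS and rat recombinant GM-CSF, IL-3 and SCF (HALO kit), with compounds or vehicle. After 5 days GM-CFC colonies were measured as ATP luminescence (luciferase/luciferin) against a same-day standard curve. Results were normalized to vehicle means; n = 4; two-way ANOVA with Bonferroni tests.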

[6] = Cytotoxicity against rat bone marrow cells assessed as inhibition of colony formation at 10 uM by clonogenic assay; assay type: cell-based; details: bone marrow cell; in short: as §2
Gallus gallus [7] = organism: Gallus gallus; assay: Antiangiogenic activity in chicken embryo chorioallantoic membrane model assessed as number of blood vessels per 48 mm2 area around the treatment disc <12 at 1 to 50 ug/disc after 48 hrs
PC-3 [8] = assay: Antiinvasive activity against human PC3 cells at 50 uM after 24 hrs by cultrex BME assay; assay type: functional, cell-based
In short: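 PC-3 cells in RPMI with 10% FBS at 37 °C, 5% CO2. The top chamber was coated with BME overnight, then seeded with 50,000 cells in serum-free RPMI. Compounds were added to the top chamber from a 6× (300 µM) solution. The lower chamber held medium with 10% FBS, fibronectin (1 µL/mL) and fMLP (10 nM). After 24 h the invaded cells were labelled with calcein-AM for 1 h, read at ex 485/em 520 nm and counted from a standard curve. n = 3.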

In the case of `CCOC(=O)Cc1cc(Br)c(OC(=O)Cc2ccc(OC)cc2)c(Br)c1`, the Activity (Gallus gallus [1]) is reported as “Active”, the IC50 (PC-3 [2]) is reported as greater than 100 µM and the IC50 (PC-3 [3]) is reported as less than 10 µM.
For `CCOC(=O)Cc1cc(Br)c(OCCC(C)C)c(Br)c1`, the Activity (Gallus gallus [4]) was “inactive”, the IC50 (PC-3 [2]) was 49.2 µM and the IC50 (PC-3 [3]) was 91.3 µM. For the same compound, the Activity [5] was “Non-toxic”.
For `NC(=O)CC1(O)C=C(Br)C(=O)C(Br)=C1` [VERONGIAQUINOL], the Activity [6] was “Toxic”.
For `COc1ccc(CC(=O)Oc2c(Br)cc(CC(N)=O)cc2Br)cc1`, the IC50 (PC-3 [2]) was greater than 100 µM, the IC50 (PC-3 [3]) was 18.9 µM and the Activity (Gallus gallus [7]) was “Active”.
For `NC(=O)Cc1cc(Br)c(O)c(Br)c1`, the Activity (Gallus gallus [4]) was “inactive”, the IC50 (PC-3 [2]) was greater than 100 µM and the IC50 (PC-3 [3]) was greater than 100 µM. The Activity [5] was “Non-toxic”.
For `CCOC(=O)Cc1cc(Br)c(O)c(Br)c1`, the Activity (Gallus gallus [4]) was “inactive”, the IC50 (PC-3 [2]) was greater than 100 µM and the IC50 (PC-3 [3]) was greater than 100 µM. The Activity [5] was “Non-toxic”.
With `NC(=O)Cc1cc(Br)c(OC(=O)c2ccccc2)c(Br)c1` the IC50 (PC-3 [2]) was greater than 100 µM, the IC50 (PC-3 [3]) was 12.2 µM and the Activity (Gallus gallus [7]) was “Active”.
With `CCOC(=O)Cc1cc(Br)c(OC(=O)c2ccccc2)c(Br)c1` the Activity (Gallus gallus [1]) was “Active”, the IC50 (PC-3 [2]) was greater than 100 µM and the IC50 (PC-3 [3]) was 44.6 µM.
For `CCOC(=O)Cc1cc(Br)c(OC/C=C(/C)CC/C=C(/C)CCC=C(C)C)c(Br)c1`, the Activity (Gallus gallus [1]) was “Active”, the IC50 (PC-3 [2]) was 16.5 µM and the IC50 (PC-3 [3]) was 19.9 µM. The Activity (PC-3 [8]) was “Active” and the Activity [5] was “Non-toxic”.
With `CC(=O)Oc1c(Br)cc(CC(N)=O)cc1Br` the Activity (Gallus gallus [1]) was “Active”, the IC50 (PC-3 [2]) was greater than 100 µM and the IC50 (PC-3 [3]) was 74.8 µM.
For `CCOC(=O)Cc1cc(Br)c(OCCCc2ccc(OC)cc2)c(Br)c1`, the Activity (Gallus gallus [1]) was “Active”, the IC50 (PC-3 [2]) was 40 µM and the IC50 (PC-3 [3]) was 57.9 µM. For the same compound, the Activity (PC-3 [8]) was “Active” and the Activity [5] was “Non-toxic”.
For `CCOC(=O)Cc1cc(Br)c(OC(C)=O)c(Br)c1`, the IC50 (PC-3 [2]) was greater than 100 µM and the IC50 (PC-3 [3]) was greater than 100 µM.
In the case of `CCOC(=O)Cc1cc(Br)c(OC(=O)c2ccncc2)c(Br)c1`, the IC50 (PC-3 [2]) is reported as greater than 100 µM, the IC50 (PC-3 [3]) is reported as 44.6 µM and the Activity (Gallus gallus [7]) is reported as “Active”.
With `CCOC(=O)Cc1cc(Br)c(OCc2ccccc2)c(Br)c1` the IC50 (PC-3 [2]) was 29.7 µM, the IC50 (PC-3 [3]) was 75.5 µM and the Activity (Gallus gallus [7]) was “Active”.
